Reference: ChEMBL document CHEMBL4689842, “EUbOPEN Chemogenomics Library wave 1” (2021)

Test system: HEK-293T
Experiment: Multiplex assay against HEK293T;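 on Population Tubulin-Different-Phenotype (%): share of the cells with healthy nuclei that show this phenotype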
Type: toxicity, cell-based
Conditions: human
Procedure, shortened: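 Live cells were stained at seeding with Hoechst33342, BioTracker Green Microtubule Cytoskeleton Dye, MitoTracker Red and Annexin V Alexa Fluor 680. Following compound addition, they were imaged on a CQ1 microscope at 37°C and 5% CO2 and gated by CellPathfinder machine learning into Hoechst high-intensity objects or normal cells, with normal cells split into healthy, pyknosed or fragmented nuclei and pyknosed cells into mitotic or apoptotic. Tubulin, mitochondrial-mass and membrane-permeability phenotypes are per cents of healthy-nucleus cells.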

[1] = 12 h, 1 µM, compound concentration 1 uM, replicate 1
[2] = 12 h, 1 µM, compound concentration 1 uM, replicate 2
[3] = 12 h, 10 µM, compound concentration 10 uM, replicate 1
[4] = 12 h, 10 µM, compound concentration 10 uM, replicate 2
[5] = 24 h, 1 µM, compound concentration 1 uM, replicate 1
[6] = 24 h, 1 µM, compound concentration 1 uM, replicate 2
[7] = 24 h, 10 µM, compound concentration 10 uM, replicate 1
[8] = 24 h, 10 µM, compound concentration 10 uM, replicate 2
[9] = 48 h, 1 µM, compound concentration 1 uM, replicate 1
[10] = 48 h, 1 µM, compound concentration 1 uM, replicate 2
[11] = 48 h, 10 µM, compound concentration 10 uM, replicate 1
[12] = 48 h, 10 µM, compound concentration 10 uM, replicate 2

**Q.** For Cc1csc2c(N[C@@H](C)CN3CCN(S(=O)(=O)c4ccc(Cl)c(Cl)c4)CC3)ncnc12, which “Population Apoptotic (%)” value [1] is on record?
**A.** 58%

**Q.** What about the “Population Fragmented Nuclei (%)” value [1] of the same compound?
**A.** 12%

**Q.** And the “Population Healthy Nuclei (%)” value [1]?
**A.** 16%

**Q.** And the “Population Hoechst High Intensity Objects (%)” value [1]?
**A.** 19%

**Q.** And the “Population Membrane Permeable-Phenotype (%)” value [1]?
**A.** 6%

**Q.** And the “Population Mitochondria Different-Phenotype (%)” value [1]?
**A.** 96%

**Q.** What about the “Population Mitotic Cells (%)” value [1] of the same compound?
**A.** 41%

**Q.** What about the “Population Normal (%)” value [1] of the same compound?
**A.** 80%

**Q.** What about the “Population Pyknosed Nuclei (%)” value [1] of the same compound?
**A.** 71%

**Q.** And the “Population Tubulin-Different-Phenotype (%)” value [1]?
**A.** 93%

**Q.** What about the “Total Cell Count” value [1] of the same compound?
**A.** 223

**Q.** What about the “Population Apoptotic (%)” value [2] of the same compound?
**A.** 27%

**Q.** And the “Population Fragmented Nuclei (%)” value [2]?
**A.** 5%

**Q.** And the “Population Healthy Nuclei (%)” value [2]?
**A.** 29%

**Q.** What about the “Population Hoechst High Intensity Objects (%)” value [2] of the same compound?
**A.** 13%

**Q.** What about the “Population Membrane Permeable-Phenotype (%)” value [2] of the same compound?
**A.** 14%

**Q.** What about the “Population Mitochondria Different-Phenotype (%)” value [2] of the same compound?
**A.** 47%

**Q.** What about the “Population Mitotic Cells (%)” value [2] of the same compound?
**A.** 72%

**Q.** What about the “Population Normal (%)” value [2] of the same compound?
**A.** 86%

**Q.** And the “Population Pyknosed Nuclei (%)” value [2]?
**A.** 64%

**Q.** What about the “Population Tubulin-Different-Phenotype (%)” value [2] of the same compound?
**A.** 64%

**Q.** What about the “Total Cell Count” value [2] of the same compound?
**A.** 135

**Q.** And the “Population Apoptotic (%)” value [3]?
**A.** 79%

**Q.** What about the “Population Fragmented Nuclei (%)” value [3] of the same compound?
**A.** 9%

**Q.** What about the “Population Healthy Nuclei (%)” value [3] of the same compound?
**A.** 5%

**Q.** And the “Population Hoechst High Intensity Objects (%)” value [3]?
**A.** 11%

**Q.** And the “Population Membrane Permeable-Phenotype (%)” value [3]?
**A.** 20%

**Q.** What about the “Population Mitochondria Different-Phenotype (%)” value [3] of the same compound?
**A.** 90%

**Q.** What about the “Population Mitotic Cells (%)” value [3] of the same compound?
**A.** 20%

**Q.** And the “Population Normal (%)” value [3]?
**A.** 88%

**Q.** And the “Population Pyknosed Nuclei (%)” value [3]?
**A.** 84%

**Q.** And the “Population Tubulin-Different-Phenotype (%)” value [3]?
**A.** 80%

**Q.** What about the “Total Cell Count” value [3] of the same compound?
**A.** 197

**Q.** What about the “Population Apoptotic (%)” value [4] of the same compound?
**A.** 80%

**Q.** And the “Population Fragmented Nuclei (%)” value [4]?
**A.** 5%

**Q.** And the “Population Healthy Nuclei (%)” value [4]?
**A.** 11%

**Q.** What about the “Population Hoechst High Intensity Objects (%)” value [4] of the same compound?
**A.** 8%

**Q.** What about the “Population Membrane Permeable-Phenotype (%)” value [4] of the same compound?
**A.** 9%

**Q.** What about the “Population Mitotic Cells (%)” value [4] of the same compound?
**A.** 19%

**Q.** What about the “Population Normal (%)” value [4] of the same compound?
**A.** 91%

**Q.** And the “Population Pyknosed Nuclei (%)” value [4]?
**A.** 83%

**Q.** And the “Population Tubulin-Different-Phenotype (%)” value [4]?
**A.** 68%

**Q.** And the “Total Cell Count” value [4]?
**A.** 206

**Q.** What about the “Population Apoptotic (%)” value [5] of the same compound?
**A.** 57%

**Q.** What about the “Population Fragmented Nuclei (%)” value [5] of the same compound?
**A.** 16%

**Q.** What about the “Population Healthy Nuclei (%)” value [5] of the same compound?
**A.** 21%

**Q.** And the “Population Hoechst High Intensity Objects (%)” value [5]?
**A.** 18%

**Q.** And the “Population Membrane Permeable-Phenotype (%)” value [5]?
**A.** 4%

**Q.** What about the “Population Mitochondria Different-Phenotype (%)” value [5] of the same compound?
**A.** 93%

**Q.** And the “Population Mitotic Cells (%)” value [5]?
**A.** 42%

**Q.** And the “Population Normal (%)” value [5]?
**A.** 81%

**Q.** What about the “Population Pyknosed Nuclei (%)” value [5] of the same compound?
**A.** 62%

**Q.** And the “Population Tubulin-Different-Phenotype (%)” value [5]?
**A.** 90%

**Q.** And the “Total Cell Count” value [5]?
**A.** 244

**Q.** What about the “Population Apoptotic (%)” value [6] of the same compound?
**A.** 35%

**Q.** And the “Population Fragmented Nuclei (%)” value [6]?
**A.** 10%

**Q.** What about the “Population Healthy Nuclei (%)” value [6] of the same compound?
**A.** 28%

**Q.** And the “Population Hoechst High Intensity Objects (%)” value [6]?
**A.** 7%

**Q.** And the “Population Membrane Permeable-Phenotype (%)” value [6]?
**A.** 8%

**Q.** And the “Population Mitochondria Different-Phenotype (%)” value [6]?
**A.** 44%

**Q.** And the “Population Mitotic Cells (%)” value [6]?
**A.** 64%

**Q.** What about the “Population Normal (%)” value [6] of the same compound?
**A.** 92%

**Q.** What about the “Population Pyknosed Nuclei (%)” value [6] of the same compound?
**A.** 61%

**Q.** And the “Population Tubulin-Different-Phenotype (%)” value [6]?
**A.** 88%

**Q.** What about the “Total Cell Count” value [6] of the same compound?
**A.** 131

**Q.** And the “Population Apoptotic (%)” value [7]?
**A.** 85%

**Q.** And the “Population Fragmented Nuclei (%)” value [7]?
**A.** 12%

**Q.** What about the “Population Healthy Nuclei (%)” value [7] of the same compound?
**A.** 6%

**Q.** And the “Population Hoechst High Intensity Objects (%)” value [7]?
**A.** 16%

**Q.** What about the “Population Membrane Permeable-Phenotype (%)” value [7] of the same compound?
**A.** 27%

**Q.** And the “Population Mitochondria Different-Phenotype (%)” value [7]?
**A.** 90%

**Q.** And the “Population Mitotic Cells (%)” value [7]?
**A.** 14%

**Q.** What about the “Population Normal (%)” value [7] of the same compound?
**A.** 83%

**Q.** And the “Population Pyknosed Nuclei (%)” value [7]?
**A.** 80%

**Q.** What about the “Population Tubulin-Different-Phenotype (%)” value [7] of the same compound?
**A.** 63%

**Q.** And the “Total Cell Count” value [7]?
**A.** 208

**Q.** What about the “Population Apoptotic (%)” value [8] of the same compound?
**A.** 88%

**Q.** And the “Population Fragmented Nuclei (%)” value [8]?
**A.** 5%

**Q.** What about the “Population Healthy Nuclei (%)” value [8] of the same compound?
**A.** 7%

**Q.** And the “Population Hoechst High Intensity Objects (%)” value [8]?
**A.** 9%

**Q.** What about the “Population Membrane Permeable-Phenotype (%)” value [8] of the same compound?
**A.** 0%

**Q.** What about the “Population Mitochondria Different-Phenotype (%)” value [8] of the same compound?
**A.** 85%

**Q.** And the “Population Mitotic Cells (%)” value [8]?
**A.** 11%

**Q.** And the “Population Normal (%)” value [8]?
**A.** 91%

**Q.** What about the “Population Pyknosed Nuclei (%)” value [8] of the same compound?
**A.** 86%

**Q.** And the “Population Tubulin-Different-Phenotype (%)” value [8]?
**A.** 71%

**Q.** And the “Total Cell Count” value [8]?
**A.** 200

**Q.** And the “Population Apoptotic (%)” value [9]?
**A.** 59%

**Q.** What about the “Population Fragmented Nuclei (%)” value [9] of the same compound?
**A.** 16%

**Q.** What about the “Population Healthy Nuclei (%)” value [9] of the same compound?
**A.** 38%

**Q.** And the “Population Hoechst High Intensity Objects (%)” value [9]?
**A.** 17%

**Q.** What about the “Population Membrane Permeable-Phenotype (%)” value [9] of the same compound?
**A.** 5%

**Q.** What about the “Population Mitochondria Different-Phenotype (%)” value [9] of the same compound?
**A.** 80%

**Q.** What about the “Population Mitotic Cells (%)” value [9] of the same compound?
**A.** 40%

**Q.** And the “Population Normal (%)” value [9]?
**A.** 82%

**Q.** What about the “Population Pyknosed Nuclei (%)” value [9] of the same compound?
**A.** 45%

**Q.** What about the “Population Tubulin-Different-Phenotype (%)” value [9] of the same compound?
**A.** 85%

**Q.** What about the “Total Cell Count” value [9] of the same compound?
**A.** 240

**Q.** What about the “Population Apoptotic (%)” value [10] of the same compound?
**A.** 29%

**Q.** And the “Population Fragmented Nuclei (%)” value [10]?
**A.** 10%

**Q.** What about the “Population Healthy Nuclei (%)” value [10] of the same compound?
**A.** 47%

**Q.** And the “Population Hoechst High Intensity Objects (%)” value [10]?
**A.** 8%

**Q.** What about the “Population Membrane Permeable-Phenotype (%)” value [10] of the same compound?
**A.** 17%

**Q.** And the “Population Mitochondria Different-Phenotype (%)” value [10]?
**A.** 44%

**Q.** And the “Population Mitotic Cells (%)” value [10]?
**A.** 70%

**Q.** And the “Population Normal (%)” value [10]?
**A.** 91%

**Q.** And the “Population Pyknosed Nuclei (%)” value [10]?
**A.** 42%

**Q.** What about the “Population Tubulin-Different-Phenotype (%)” value [10] of the same compound?
**A.** 89%

**Q.** And the “Total Cell Count” value [10]?
**A.** 159

**Q.** And the “Population Apoptotic (%)” value [11]?
**A.** 47%

**Q.** And the “Population Fragmented Nuclei (%)” value [11]?
**A.** 23%

**Q.** And the “Population Healthy Nuclei (%)” value [11]?
**A.** 4%

**Q.** And the “Population Hoechst High Intensity Objects (%)” value [11]?
**A.** 17%

**Q.** What about the “Population Membrane Permeable-Phenotype (%)” value [11] of the same compound?
**A.** 25%

**Q.** What about the “Population Mitochondria Different-Phenotype (%)” value [11] of the same compound?
**A.** 62%

**Q.** What about the “Population Mitotic Cells (%)” value [11] of the same compound?
**A.** 52%

**Q.** What about the “Population Normal (%)” value [11] of the same compound?
**A.** 82%

**Q.** And the “Population Pyknosed Nuclei (%)” value [11]?
**A.** 72%

**Q.** What about the “Population Tubulin-Different-Phenotype (%)” value [11] of the same compound?
**A.** 87%

**Q.** What about the “Total Cell Count” value [11] of the same compound?
**A.** 229

**Q.** And the “Population Apoptotic (%)” value [12]?
**A.** 74%

**Q.** What about the “Population Fragmented Nuclei (%)” value [12] of the same compound?
**A.** 4%

**Q.** And the “Population Healthy Nuclei (%)” value [12]?
**A.** 21%

**Q.** What about the “Population Hoechst High Intensity Objects (%)” value [12] of the same compound?
**A.** 13%

**Q.** And the “Population Membrane Permeable-Phenotype (%)” value [12]?
**A.** 8%

**Q.** What about the “Population Mitochondria Different-Phenotype (%)” value [12] of the same compound?
**A.** 78%

**Q.** And the “Population Mitotic Cells (%)” value [12]?
**A.** 25%

**Q.** What about the “Population Normal (%)” value [12] of the same compound?
**A.** 86%

**Q.** And the “Population Pyknosed Nuclei (%)” value [12]?
**A.** 73%

**Q.** And the “Population Tubulin-Different-Phenotype (%)” value [12]?
**A.** 67%

**Q.** What about the “Total Cell Count” value [12] of the same compound?
**A.** 199
